Reference: ChEMBL document CHEMBL1944537, “6-Nitrobenzimidazole derivatives: potential phosphodiesterase inhibitors: synthesis and structure-activity relationship” (Bioorg Med Chem, 2012)

Biological target: not listed separately
Assay: (§1) Inhibition of Bothrops atrox venom phosphodiesterase-1 assessed as conversion of […] p-nitrophenol using bis(p-nitropheny1) phosphate as substrate preincubated for 30 mins by spectrophotometric analysis
In short: (§2)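 Crude dried snake venom as enzyme source, 0.000742 U/well, in 33 mM Tris-HCl pH 8.8 with 30 mM magnesium acetate. Substrate 0.33 mM bis(p-nitrophenyl) phosphate. Enzyme and test sample pre-incubated 30 min, then p-nitrophenol release followed as OD/min at 410 nm, 37 °C, on a microtitre plate reader. EDTA positive control. Run in triplicate; IC50 determined.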

Compound | IC50 [µM]
O=[N+]([O-])c1ccc2nc(-c3ccc(O)cc3)[nH]c2c1 | 2.4
O=C(O)CN(CCN(CC(=O)O)CC(=O)O)CC(=O)O [EDETIC ACID] | 274
COc1ccc(-c2nc3cc([N+](=O)[O-])ccc3[nH]2)cc1OC | 63.1
O=[N+]([O-])c1ccc2[nH]c(-c3ccc(Cl)cc3)nc2c1 | 120
O=[N+]([O-])c1ccc2nc(-c3cc(Cl)cc(Cl)c3O)[nH]c2c1 | 294
O=[N+]([O-])c1ccc2nc(-c3c(O)cc(O)cc3O)[nH]c2c1 | 6.4
O=[N+]([O-])c1ccc2nc(-c3cccc(O)c3O)[nH]c2c1 | 1.5
O=[N+]([O-])c1ccc2nc(-c3ccc(O)c(O)c3)[nH]c2c1 | 5.7
O=[N+]([O-])c1ccc2nc(-c3ccc(O)c(O)c3O)[nH]c2c1 | 10.5
O=[N+]([O-])c1ccc2nc(-c3ccc(O)cc3O)[nH]c2c1 | 11.5
O=[N+]([O-])c1ccc(-c2nc3cc([N+](=O)[O-])ccc3[nH]2)cc1 | 153

Tested on: Bothrops atrox
Assay: as §1
Set-up: concentration or dose not given beside the values
In short: as §2

Compound | inhibition [%]
O=[N+]([O-])c1ccc2nc(-c3ccc(Cl)c(Cl)c3)[nH]c2c1 | < 50
O=[N+]([O-])c1ccc2nc(-c3ccccc3F)[nH]c2c1 | < 50
O=[N+]([O-])c1ccc2nc(-c3ccccc3O)[nH]c2c1 | < 50
CSc1ccc(-c2nc3ccc([N+](=O)[O-])cc3[nH]2)cc1 | < 50
O=[N+]([O-])c1ccc2[nH]c(-c3ccncc3)nc2c1 | < 50
O=[N+]([O-])c1ccc2nc(-c3cc(Cl)ccc3O)[nH]c2c1 | < 50
CCOc1cccc(-c2nc3ccc([N+](=O)[O-])cc3[nH]2)c1O | < 50
O=[N+]([O-])c1ccc2nc(-c3cccc4cc5ccccc5cc34)[nH]c2c1 | < 50
O=[N+]([O-])c1ccc2nc(-c3ccc(Br)cc3)[nH]c2c1 | < 50
Cc1ccc(-c2nc3cc([N+](=O)[O-])ccc3[nH]2)cc1 | < 50
COc1cccc(-c2nc3ccc([N+](=O)[O-])cc3[nH]2)c1O | < 50
O=[N+]([O-])c1ccc2nc(-c3ccccc3Cl)[nH]c2c1 | < 50
O=[N+]([O-])c1ccc2nc(-c3cc(Br)cc(Br)c3O)[nH]c2c1 | < 50
O=[N+]([O-])c1ccc2nc(-c3cc(O)ccc3O)[nH]c2c1 | < 50
O=[N+]([O-])c1ccc2nc(-c3ccc(Cl)cc3Cl)[nH]c2c1 | < 50
O=[N+]([O-])c1ccc2nc(-c3ccsc3)[nH]c2c1 | < 50
O=[N+]([O-])c1ccc2nc(-c3cccc4c3ccc3ccccc34)[nH]c2c1 | < 50
O=[N+]([O-])c1ccc(Cl)c(-c2nc3ccc([N+](=O)[O-])cc3[nH]2)c1 | < 50
CN(C)c1ccc(-c2nc3ccc([N+](=O)[O-])cc3[nH]2)cc1 | < 50
O=[N+]([O-])c1ccc2[nH]c(-c3ccccc3)nc2c1 | < 50
